Laboratory results reported in ChEMBL document CHEMBL1123695, “Synthesis and 3'-substituent effects of some 7 alpha-methoxy-1-oxacephems on antibacterial activity and alkaline hydrolysis rates” (1987).
Converted amounts (≈) assume the structure as drawn.

How the values were obtained:
Format in all cases: functional
Bacteria [1] = assay: Geometric mean of the four MIC's of different sensitive gram negative bacteria expressed
Klebsiella pneumoniae = assay: Antibacterial activity against Kleb. pneumoniae (SRL-1) a sensitive gram-negative bacteria
In short: (§1)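 Agar dilution on sensitivity test agar containing serial twofold antibiotic dilutions. Overnight tryptosoy broth cultures were diluted in the same broth to about 10^6 cells/mL, and one loopful was applied with an inoculating device. Plates were incubated at 37 °C for 18-20 h. MIC was taken as the lowest concentration inhibiting visible growth, in micrograms per milliliter.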

Escherichia coli [2] = assay: Antibacterial activity against Escherichia coli (EC-14) a sensitive gram-negative bacteria; in short: as §1
Escherichia coli [3] = assay: Antibacterial activity against Escherichia coli (NIHJ JC-2) a sensitive gram-negative bacteria; in short: as §1
Escherichia coli [4] = assay: Antibacterial activity against Escherichia coli (H) a sensitive gram-negative bacteria; in short: as §1
Bacteria [5] = assay: Geometric mean of the four MIC's of different sensitive gram negative bacteria.

| Structure (SMILES) | Geometric mean (Bacteria [1]) | MIC (Klebsiella pneumoniae) | MIC (Escherichia coli [2]) | MIC (Escherichia coli [3]) | MIC (Escherichia coli [4]) | Geometric mean (Bacteria [5]) |
| --- | --- | --- | --- | --- | --- | --- |
| CO[C@@]1(NC(=O)Cc2ccccc2)C(=O)N2C(C(=O)[O-])=C(C[n+]3ccccc3)COC21 (stereo not given in full) | 29.5 µM | 12.5 µg/mL (≈ 29.5 µM) | 12.5 µg/mL (≈ 29.5 µM) | 12.5 µg/mL (≈ 29.5 µM) | 12.5 µg/mL (≈ 29.5 µM) | – |
| CO[C@@]1(NC(=O)Cc2ccccc2)C(=O)N2C(C(=O)[O-])=C(COC(N)=O)COC21.[Na+] (stereo not given in full) | 3.66 µM | 3.13 µg/mL | 0.78 µg/mL | 3.13 µg/mL | 0.78 µg/mL | – |
| CO[C@@]1(NC(=O)Cc2ccccc2)C(=O)N2C(C(=O)[O-])=C(CSc3nnnn3C)CO[C@@H]21.[Na+] | 0.684 µM | 0.39 µg/mL | 0.39 µg/mL | 0.78 µg/mL | 0.1 µg/mL | – |
| CO[C@@]1(NC(=O)Cc2ccccc2)C(=O)N2C(C(=O)[O-])=C(CO)CO[C@@H]21.[Na+] | 130 µM | 50 µg/mL | 50 µg/mL | 100 µg/mL | 25 µg/mL | – |
| COCC1=C(C(=O)[O-])N2C(=O)[C@](NC(=O)Cc3ccccc3)(OC)[C@H]2OC1.[Na+] | 178 µM | 50 µg/mL | 100 µg/mL | 200 µg/mL | 25 µg/mL | – |
| CO[C@@]1(NC(=O)Cc2ccccc2)C(=O)N2C(C(=O)[O-])=C(CC#N)CO[C@@H]21.[Na+] | 63.6 µM | 25 µg/mL | 25 µg/mL | 50 µg/mL | 12.5 µg/mL | – |
| CO[C@@]1(NC(=O)Cc2ccccc2)C(=O)N2C(C(=O)[O-])=C(COC(C)=O)CO[C@@H]21.[Na+] | 4.36 µM | 1.56 µg/mL | 3.13 µg/mL | 3.13 µg/mL | 0.78 µg/mL | – |
| CO[C@@]1(NC(=O)Cc2ccccc2)C(=O)N2C(C(=O)[O-])=C(C)CO[C@@H]21.[Na+] | – | 100 µg/mL | 100 µg/mL | 200 µg/mL | 100 µg/mL | 323 µM |
| CO[C@@]1(NC(=O)Cc2ccccc2)C(=O)N2C(C(=O)[O-])=C(CSC)CO[C@@H]21.[Na+] | 406 µM | 100 µg/mL | 200 µg/mL | > 400 µg/mL | 50 µg/mL | – |
